The test system of test [1] is P19. The test is described as follows: Cytotoxicity against undifferentiated mouse P19 cells assessed as mitochondrial superoxide anion level at 100 uM after 24 hrs by MitoSox dye based fluorescence assay relative to control. The test is classed as functional. In outline:
(§1)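 Undifferentiated (P19SCs) or differentiated (P19dCs) P19 cells incubated 24 or 72 h with 1 or 100 µM. Mitochondrial membrane potential and mitochondrial superoxide levels measured and expressed relative to untreated control. Means ± SD from 4 independent measurements, at least 4 repeats each. Significance at p<0.05.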

Test [2] deals with P19. The test is described as follows: Cytotoxicity against undifferentiated mouse P19 cells assessed as mitochondrial superoxide anion level at 1 uM after 72 hrs by MitoSox dye based fluorescence assay relative to control. The test is classed as functional. In outline:
as §1

The subject of test [3] is P19. The test is described as follows: Cytotoxicity against differentiated mouse P19 cells assessed as mitochondrial membrane potential at 1 uM after 72 hrs by TMRF dye based fluorescence assay relative to control. The test is classed as functional. The essentials: as §1
Test [4] deals with P19. In words: Cytotoxicity against undifferentiated mouse P19 cells assessed as cell mass at 1 to 100 uM after 72 hrs by SRB assay relative to control. The test is classed as functional. The essentials:
(§2)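 Cell mass by SRB assay in P19 cells (CRL-1825), either undifferentiated (P19SCs) or differentiated (P19dCs). Cells exposed to 1, 10 or 100 µM for 24, 48 or 72 h. Values expressed relative to untreated control. Means ± SD from at least 4 independent measurements, 6 repeats each. Significance vs control at p<0.05.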

Test [5] has as its system P19. In words: Cytotoxicity against differentiated mouse P19 cells assessed as metabolic activity at 1 to 100 uM after 72 hrs by resazurin assay relative to control. The test is classed as functional. In outline: (§3)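 Metabolic activity by resazurin reduction in undifferentiated (P19SCs) or differentiated (P19dCs) P19 cells. Exposure to 1, 10 or 100 µM for 24, 48 or 72 h. Read-out relative to untreated control. Significance vs control at p<0.05.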

The test system of test [6] is P19. In words: Cytotoxicity against differentiated mouse P19 cells assessed as mitochondrial superoxide anion level at 100 uM after 72 hrs by MitoSox dye based fluorescence assay relative to control. The test is classed as functional. The essentials: as §1
Test [7] relates to P19. In words: Cytotoxicity against undifferentiated mouse P19 cells assessed as mitochondrial membrane potential at 100 uM after 24 hrs by TMRF dye based fluorescence assay relative to control. The test is classed as functional. In outline:
as §1

For test [8], the system named is P19. In words: Cytotoxicity against undifferentiated mouse P19 cells assessed as cell mass at 1 to 100 uM after 48 hrs by SRB assay relative to control. The test is classed as functional. The essentials:
as §2
For orientation: The SRB assay estimates cell density from bound dye.

For test [9], the system named is P19. In words: Cytotoxicity against undifferentiated mouse P19 cells assessed as mitochondrial membrane potential at 1 uM after 24 hrs by TMRF dye based fluorescence assay relative to control. The test is classed as functional. The essentials:
as §1

In test [10] the test system is P19. The test is described as follows: Cytotoxicity against undifferentiated mouse P19 cells assessed as mitochondrial superoxide anion level at 100 uM after 72 hrs by MitoSox dye based fluorescence assay relative to control. The test is classed as functional. In outline: as §1
In test [11] the test system is P19. The test is described as follows: Cytotoxicity against differentiated mouse P19 cells assessed as cell mass at 1 to 100 uM after 72 hrs by SRB assay relative to control. The test is classed as functional. The essentials:
as §2

The subject of test [12] is P19. In words: Cytotoxicity against undifferentiated mouse P19 cells assessed as mitochondrial superoxide anion level at 1 uM after 24 hrs by MitoSox dye based fluorescence assay relative to control. The test is classed as functional. The essentials:
as §1

In test [13] the test system is P19. In words: Cytotoxicity against undifferentiated mouse P19 cells assessed as metabolic activity at 1 to 100 uM after 24 hrs by resazurin assay relative to control. The test is classed as functional. In outline: as §3
Background: Alamar Blue is a resazurin reagent that responds to reducing activity.

Test [14] has as its system P19. The test is described as follows: Cytotoxicity against differentiated mouse P19 cells assessed as mitochondrial superoxide anion level at 100 uM after 24 hrs by MitoSox dye based fluorescence assay relative to control. The test is classed as functional. The essentials:
as §1

The subject of test [15] is P19. In words: Cytotoxicity against differentiated mouse P19 cells assessed as cell mass at 1 to 100 uM after 48 hrs by SRB assay relative to control. The test is classed as functional. In outline:
as §2

In test [16] the test system is P19. The test is described as follows: Cytotoxicity against differentiated mouse P19 cells assessed as metabolic activity at 1 to 100 uM after 24 hrs by resazurin assay relative to control. The test is classed as functional. In outline:
as §3

Test [17] concerns the target T1, Hexokinase-2 (Mus musculus) (UniProt O08528).
T1 sequence (whole entry): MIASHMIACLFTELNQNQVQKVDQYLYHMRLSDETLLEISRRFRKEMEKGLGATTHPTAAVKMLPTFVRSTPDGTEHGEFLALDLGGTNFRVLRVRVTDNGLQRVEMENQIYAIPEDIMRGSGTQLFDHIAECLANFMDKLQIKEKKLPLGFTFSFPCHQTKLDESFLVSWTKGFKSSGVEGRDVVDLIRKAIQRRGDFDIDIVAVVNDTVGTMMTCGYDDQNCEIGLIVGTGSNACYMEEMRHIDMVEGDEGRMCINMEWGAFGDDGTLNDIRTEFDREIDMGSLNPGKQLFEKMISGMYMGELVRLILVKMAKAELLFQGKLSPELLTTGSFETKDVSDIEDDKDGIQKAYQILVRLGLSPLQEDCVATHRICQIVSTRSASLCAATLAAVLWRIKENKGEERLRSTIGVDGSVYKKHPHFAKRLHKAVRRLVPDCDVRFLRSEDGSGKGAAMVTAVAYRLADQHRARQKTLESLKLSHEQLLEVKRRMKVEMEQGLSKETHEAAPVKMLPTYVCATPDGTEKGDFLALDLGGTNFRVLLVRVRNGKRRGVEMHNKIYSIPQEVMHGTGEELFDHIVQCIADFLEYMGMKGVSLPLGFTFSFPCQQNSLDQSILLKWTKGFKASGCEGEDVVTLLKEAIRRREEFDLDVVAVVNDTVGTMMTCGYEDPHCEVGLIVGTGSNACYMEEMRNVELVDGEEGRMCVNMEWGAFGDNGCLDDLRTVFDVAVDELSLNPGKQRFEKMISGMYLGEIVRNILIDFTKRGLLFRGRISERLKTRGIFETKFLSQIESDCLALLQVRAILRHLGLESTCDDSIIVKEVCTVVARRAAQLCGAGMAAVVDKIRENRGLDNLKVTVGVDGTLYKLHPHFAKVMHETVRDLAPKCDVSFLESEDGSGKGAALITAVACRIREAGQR
The test is described as follows: Inhibition of HK2 isolated from mouse undifferentiated P19 cell lysates using [U-14C]-labeled glucose as substrate in presence of ATP and NADP by G6PD enzyme coupled spectrophotometric assay. The settings on record: in the assay text read “glucose” for “[U-14C]-labeled glucose”. The essentials: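 Coupled hexokinase assay at 340 nm following G6P-dependent NADP→NADPH conversion. Enzyme source is freshly prepared, centrifuged undifferentiated P19 lysate supernatant or recombinant human HKII. Buffer: 100 mM Tris-HCl pH 8.0, 0.5 mM EDTA, 10 mM MgCl2, 2 mM glucose, 0.1 mM NADP, 0.1 U/ml G6PD. Preincubated 10 min at 37°C; reaction started with 10 mM ATP. Means ± SD, 4 experiments, at least 4 repeats each.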

Test [18] relates to P19. The test is described as follows: Cytotoxicity against undifferentiated mouse P19 cells assessed as metabolic activity at 1 to 100 uM after 72 hrs by resazurin assay relative to control. The test is classed as functional. The essentials: as §3
Test [19] has as its system P19. In words: Cytotoxicity against differentiated mouse P19 cells assessed as metabolic activity at 1 to 100 uM after 48 hrs by resazurin assay relative to control. The test is classed as functional. The essentials:
as §3

Test [20] concerns P19. In words: Cytotoxicity against differentiated mouse P19 cells assessed as mitochondrial superoxide anion level at 1 uM after 72 hrs by MitoSox dye based fluorescence assay relative to control. The test is classed as functional. The essentials:
as §1

Test [21] deals with P19. In words: Cytotoxicity against differentiated mouse P19 cells assessed as cell mass at 1 to 100 uM after 24 hrs by SRB assay relative to control. The test is classed as functional. The essentials:
as §2

In the case of `O=C(c1ccc2c(c1)C(=O)N(c1cccc(O)c1)C2=O)c1ccc2c(c1)C(=O)N(c1cccc(O)c1)C2=O`, the Activity in the test on P19 [1] was found to be 55.1%; in the test with P19 [2], 106%; in the test with P19 [3] it was 87.8%; in the test with P19 [4], 58.9%; with P19 [5], 91.5%; in the test on P19 [6], 149.1%. For the same compound, the Activity in the test with P19 [7] is recorded as 91%; in the test with P19 [8] it was 79.9%; with P19 [9], 86%; with P19 [10], 108.3%; with P19 [11], 71.9%; in the test on P19 [12], 83.2%. In addition, the Activity was 102.6% in the test on P19 [13]; 117.4% in the test on P19 [14]; 102.2% with P19 [15]; 100% with P19 [16]; 59.8% in the test with P19 [18]; 97.5% in the test with P19 [19]. In addition, the Activity in the test with P19 [20] is listed as 105.3%; with P19 [21], 100%. For the same compound, the inhibition result in [17] was “Dose-dependent effect”.
